# What was measured:
# human BCRP = conditions: 3H-labelled tariquidar 1 nM, reversed by fumitremorgin C; cited from earlier work
# human Pgp = human Pgp (Homo sapiens, UniProt P08183); conditions: for logIC50: fitted parameter±standard error, GraphPad Prism, R123 efflux, MDCKII-MDR1
# Pgp/BCRP at the BBB [1] = test: small-animal PET of [18F]4b in rats before/after unlabelled 1; type: in vivo, rat; conditions: 25 min after tracer injection, scanned 2 h after 1 (5 mg/kg), p=0.0002
# How it was run: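 Naïve rats were kept under isoflurane (2.5% induction, 1.5–2% maintenance) at about 38°C, with femoral artery and vein catheters. The tracer was given as an i.v. bolus (33±3 MBq) in saline/EtOH/PEG300 (50/15/35). Arterial samples were gamma-counted, and whole-brain TACs were expressed as SUV. Groups were compared by 2-tailed Student's t-test.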
# [2] = plasma protein binding by ultrafiltration; type: in vitro ADME, rat; conditions: 30 min at 37°C, n=3
# How it was run: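 Fresh plasma from naïve rats was incubated with the 18F-labelled tracer for 30 min at 37°C. Bound and free tracer were then separated by ultrafiltration through centrifugal filter devices.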
# [3] = type: in vivo, rat
# Pgp/BCRP at the BBB [4] = conditions: mouse brain, unlabelled 1 0.1-10 mg/kg i.v.; cited from earlier work
# Pgp = conditions: cited from earlier work
# Sequence of human Pgp (P08183 whole entry): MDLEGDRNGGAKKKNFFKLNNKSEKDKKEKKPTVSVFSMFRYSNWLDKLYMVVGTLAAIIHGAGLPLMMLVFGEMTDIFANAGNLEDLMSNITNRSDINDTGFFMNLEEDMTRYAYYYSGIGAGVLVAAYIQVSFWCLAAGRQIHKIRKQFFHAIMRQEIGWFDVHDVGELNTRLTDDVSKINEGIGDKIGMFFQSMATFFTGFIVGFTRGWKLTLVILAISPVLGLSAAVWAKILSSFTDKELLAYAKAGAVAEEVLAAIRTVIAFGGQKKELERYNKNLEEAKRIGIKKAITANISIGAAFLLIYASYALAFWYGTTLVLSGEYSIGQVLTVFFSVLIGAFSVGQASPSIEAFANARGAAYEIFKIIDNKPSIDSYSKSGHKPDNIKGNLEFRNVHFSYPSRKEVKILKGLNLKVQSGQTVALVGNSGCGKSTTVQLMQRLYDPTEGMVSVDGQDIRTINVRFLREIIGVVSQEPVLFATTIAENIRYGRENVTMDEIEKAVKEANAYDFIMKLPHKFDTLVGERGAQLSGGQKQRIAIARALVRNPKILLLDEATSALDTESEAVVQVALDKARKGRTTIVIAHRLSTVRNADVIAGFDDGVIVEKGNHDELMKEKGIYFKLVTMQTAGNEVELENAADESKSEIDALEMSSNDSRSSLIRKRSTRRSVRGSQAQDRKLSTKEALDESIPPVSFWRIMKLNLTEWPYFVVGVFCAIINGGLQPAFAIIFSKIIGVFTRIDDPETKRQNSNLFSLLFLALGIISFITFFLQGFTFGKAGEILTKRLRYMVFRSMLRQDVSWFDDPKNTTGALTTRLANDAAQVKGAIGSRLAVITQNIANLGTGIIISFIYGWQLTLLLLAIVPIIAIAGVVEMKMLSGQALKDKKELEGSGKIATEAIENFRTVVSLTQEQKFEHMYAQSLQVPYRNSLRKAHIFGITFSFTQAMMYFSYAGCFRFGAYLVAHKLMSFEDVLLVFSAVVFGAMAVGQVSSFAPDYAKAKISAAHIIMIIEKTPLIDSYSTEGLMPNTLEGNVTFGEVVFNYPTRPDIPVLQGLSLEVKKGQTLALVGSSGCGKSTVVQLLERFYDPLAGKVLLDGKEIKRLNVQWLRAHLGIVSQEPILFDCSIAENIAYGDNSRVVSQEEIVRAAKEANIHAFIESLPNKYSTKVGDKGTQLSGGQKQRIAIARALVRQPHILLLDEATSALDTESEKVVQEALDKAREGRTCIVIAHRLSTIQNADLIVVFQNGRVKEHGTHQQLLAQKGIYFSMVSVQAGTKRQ
compound,measurement,setting,value
COc1cc2c(cc1OC)CN(CCc1ccc(NC(=O)c3cc(OC)c(OC)cc3NC(=O)c3cnc4ccccc4c3)cc1)CC2 [tariquidar],BCRP transport,human BCRP,avid substrate of BCRP
"COc1cc2c(cc1OC)CN(CCc1ccc(NC(=O)c3ccc([N+](=O)[O-])c4c(=O)c5cccc(OC)c5[nH]c34)cc1)CC2 [4c, N-(4-(2-(6,7-dimethoxy-1,2,3,4-tetrahydroisoquinolin-2-yl)ethyl)phenyl)-5-methoxy-1-nitroacridone-4-carboxamide]",logIC50,human Pgp,0.21±0.07
"COc1cc2c(cc1OC)CN(CCc1ccc(NC(=O)c3ccc([18F])c4c(=O)c5cccc(OC)c5[nH]c34)cc1)CC2 [[^18F]4b, 1-[^18F]fluoroelacridar]",brain activity uptake increase after unlabelled 1 (group 2 vs group 1),Pgp/BCRP at the BBB [1],9.5 times
same,protein-bound in rat plasma,[2],98.0±1.7%
same,total radioactivity in brain in the form of unchanged tracer,"[3]; rat brain extracts, 40 min after injection, HPLC",> 90%
same,"total radioactivity in the form of unchanged tracer, HPLC of SPE fraction 3","[3]; rat plasma, 40 min sample",72±27%
"COc1cc2c(cc1OC)CN(CCc1ccc(NC(=O)c3ccc(F)c4c(=O)c5cccc(OC)c5[nH]c34)cc1)CC2 [4b, N-(4-(2-(6,7-dimethoxy-1,2,3,4-tetrahydroisoquinolin-2-yl)ethyl)phenyl)-1-fluoro-5-methoxyacridone-4-carboxamide]",logIC50,human Pgp,0.24±0.04
same,IC50 times higher than 1,"human Pgp; human, pH 7.4",about 4 times
"COc1cc2c(cc1OC)CN(CCc1ccc(NC(=O)c3cc(F)cc4c(=O)c5cccc(OC)c5[nH]c34)cc1)CC2 [4e, N-(4-(2-(6,7-dimethoxy-1,2,3,4-tetrahydroisoquinolin-2-yl)ethyl)phenyl)-2-fluoro-5-methoxyacridone-4-carboxamide]",logIC50,human Pgp,−0.21±0.08
"COc1cc2c(cc1OC)CN(CCc1ccc(NC(=O)c3cc(Cl)cc4c(=O)c5cccc(OC)c5[nH]c34)cc1)CC2 [4d, 2-Chloro-N-(4-(2-(6,7-dimethoxy-1,2,3,4-tetrahydroisoquinolin-2-yl)ethyl)phenyl)-5-methoxyacridone-4-carboxamide]",logIC50,human Pgp,0.14±0.08
"COc1cc2c(cc1OC)CN(CCc1ccc(NC(=O)c3ccc(Cl)c4c(=O)c5cccc(OC)c5[nH]c34)cc1)CC2 [4a, 1-Chloro-N-(4-(2-(6,7-dimethoxy-1,2,3,4-tetrahydroisoquinolin-2-yl)ethyl)phenyl)-5-methoxyacridone-4-carboxamide]",logIC50,human Pgp,0.58±0.04
"COc1cc2c(cc1OC)CN(CCc1ccc(NC(=O)c3cccc4c(=O)c5cccc(OC)c5[nH]c34)cc1)CC2 [compound 1, elacridar]",dose at which brain uptake of [11C]1 started to increase,Pgp/BCRP at the BBB [4],greater than 0.1 mg/kg
same,half-maximum effect dose for increase of [11C]1 brain uptake,Pgp/BCRP at the BBB [4],1.55 mg/kg
same,stimulation of ATPase activity,Pgp,does not stimulate
same,Maximal inhibitory effect (%),"human Pgp; human, pH 7.4",100%

# Source: PMC3690701 (Bioorganic & medicinal chemistry, 2011)
